# Laboratory results from ChEMBL document CHEMBL3867440, “Hernandezine, a Bisbenzylisoquinoline Alkaloid with Selective Inhibitory Activity against Multidrug-Resistance-Linked ATP-Binding Cassette Drug Transporter ABCB1” (J Nat Prod, 2016).
# Legend:
# [1] = biological target: Multidrug resistance-associated protein 1 (Homo sapiens, UniProt P33527); assay: Inhibition of human ABCC1 transfected in HEK293 cells assessed as potentiation of etoposide-induced cytotoxicity by measuring etoposide resistance ratio at 500 nM after 72 hrs by CCK8 assay relative to parental HEK293 cells (reference value: 350); format: cell-based; details: hek293, 72 h, 0.5 µM
# KB 3-1 = assay: Induction of apoptosis in human KB-3-1 cells assessed as late apoptotic cells at 1 uM after 48 hrs by Annexin V-FITC/propidium iodide staining based FACS analysis (reference value: 5.8%); format: functional
# [2] = biological target: T1, ATP-dependent translocase ABCB1 (Homo sapiens, UniProt P08183); assay: Inhibition of ABCB1 in human KBV1 cells assessed as potentiation of colchicine-induced cytotoxicity by measuring colchicine resistance ratio at 200 nM after 72 hrs by MTT assay relative to parental KB-3-1 cells (reference value: 55); format: cell-based; details: kbv1, 72 h, 0.2 µM
# In short: (§1)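 Cells were kept in drug-free DMEM with 10% FCS for 7 days before assay, then plated at 5000 cells/well for 24 h. Drug at various concentrations was added with a nontoxic fixed level of modulator for 72 h, and the read-out was MTT. IC50 came from fitted curves (≥3 experiments). RR = IC50 of the resistant line / IC50 of the parental line.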
# [3] = biological target: T1, ATP-dependent translocase ABCB1; assay: Inhibition of human ABCB1 transfected in HEK293 cells assessed as potentiation of doxorubicin-induced cytotoxicity by measuring doxorubicin resistance ratio at 100 nM after 72 hrs by CCK8 assay relative to parental HEK293 cells (reference value: 96); format: cell-based; details: hek293, 72 h, 0.1 µM
# [4] = biological target: T1, ATP-dependent translocase ABCB1; assay: Inhibition of ABCB1 in human NCI-ADR-RES cells assessed as potentiation of colchicine-induced cytotoxicity by measuring colchicine resistance ratio at 100 nM after 72 hrs by MTT assay relative to parental OVCAR8 cells (reference value: 59); format: cell-based; details: ovcar-8, 72 h, 0.1 µM; in short: as §1
# KB-V1 = assay: Induction of apoptosis in human KBV1 cells assessed as early apoptotic cells at 1 uM after 48 hrs by Annexin V-FITC/propidium iodide staining based FACS analysis (reference value: 5.3%); format: functional
# T1 sequence (P08183 whole entry): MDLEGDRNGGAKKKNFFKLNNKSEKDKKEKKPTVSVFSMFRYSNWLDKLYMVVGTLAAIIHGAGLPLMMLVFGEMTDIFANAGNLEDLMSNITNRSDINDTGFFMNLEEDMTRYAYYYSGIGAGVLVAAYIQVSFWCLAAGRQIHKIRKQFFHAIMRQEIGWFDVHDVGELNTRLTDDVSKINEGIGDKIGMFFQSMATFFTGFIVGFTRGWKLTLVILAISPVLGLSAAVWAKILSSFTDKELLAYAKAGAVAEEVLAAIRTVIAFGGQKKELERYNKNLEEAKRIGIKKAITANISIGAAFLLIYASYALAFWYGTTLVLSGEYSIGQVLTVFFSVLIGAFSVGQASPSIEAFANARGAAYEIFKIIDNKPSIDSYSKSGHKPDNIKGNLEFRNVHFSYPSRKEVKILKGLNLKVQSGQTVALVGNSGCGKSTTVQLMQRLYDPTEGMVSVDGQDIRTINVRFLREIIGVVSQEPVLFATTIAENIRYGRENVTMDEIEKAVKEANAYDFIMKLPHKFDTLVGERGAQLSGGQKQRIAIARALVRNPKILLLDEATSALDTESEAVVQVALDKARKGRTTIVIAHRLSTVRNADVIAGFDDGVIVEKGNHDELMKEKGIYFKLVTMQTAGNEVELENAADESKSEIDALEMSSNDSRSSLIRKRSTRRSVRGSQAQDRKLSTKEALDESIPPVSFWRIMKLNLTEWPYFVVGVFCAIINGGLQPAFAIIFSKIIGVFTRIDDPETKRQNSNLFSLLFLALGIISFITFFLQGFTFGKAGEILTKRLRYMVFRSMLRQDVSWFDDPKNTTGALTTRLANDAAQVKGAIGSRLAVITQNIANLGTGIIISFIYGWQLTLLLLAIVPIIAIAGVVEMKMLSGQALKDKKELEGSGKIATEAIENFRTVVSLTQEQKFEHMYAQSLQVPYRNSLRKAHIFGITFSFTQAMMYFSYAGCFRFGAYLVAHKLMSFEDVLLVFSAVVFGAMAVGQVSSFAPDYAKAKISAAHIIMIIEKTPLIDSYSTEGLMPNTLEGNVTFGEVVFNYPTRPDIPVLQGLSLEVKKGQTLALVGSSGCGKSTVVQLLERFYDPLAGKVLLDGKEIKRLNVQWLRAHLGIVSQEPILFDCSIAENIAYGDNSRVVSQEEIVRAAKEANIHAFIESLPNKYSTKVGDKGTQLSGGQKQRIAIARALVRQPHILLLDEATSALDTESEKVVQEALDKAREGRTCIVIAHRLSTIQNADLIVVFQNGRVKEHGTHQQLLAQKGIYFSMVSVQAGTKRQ
# Sequence of Multidrug resistance-associated protein 1 (P33527 whole entry): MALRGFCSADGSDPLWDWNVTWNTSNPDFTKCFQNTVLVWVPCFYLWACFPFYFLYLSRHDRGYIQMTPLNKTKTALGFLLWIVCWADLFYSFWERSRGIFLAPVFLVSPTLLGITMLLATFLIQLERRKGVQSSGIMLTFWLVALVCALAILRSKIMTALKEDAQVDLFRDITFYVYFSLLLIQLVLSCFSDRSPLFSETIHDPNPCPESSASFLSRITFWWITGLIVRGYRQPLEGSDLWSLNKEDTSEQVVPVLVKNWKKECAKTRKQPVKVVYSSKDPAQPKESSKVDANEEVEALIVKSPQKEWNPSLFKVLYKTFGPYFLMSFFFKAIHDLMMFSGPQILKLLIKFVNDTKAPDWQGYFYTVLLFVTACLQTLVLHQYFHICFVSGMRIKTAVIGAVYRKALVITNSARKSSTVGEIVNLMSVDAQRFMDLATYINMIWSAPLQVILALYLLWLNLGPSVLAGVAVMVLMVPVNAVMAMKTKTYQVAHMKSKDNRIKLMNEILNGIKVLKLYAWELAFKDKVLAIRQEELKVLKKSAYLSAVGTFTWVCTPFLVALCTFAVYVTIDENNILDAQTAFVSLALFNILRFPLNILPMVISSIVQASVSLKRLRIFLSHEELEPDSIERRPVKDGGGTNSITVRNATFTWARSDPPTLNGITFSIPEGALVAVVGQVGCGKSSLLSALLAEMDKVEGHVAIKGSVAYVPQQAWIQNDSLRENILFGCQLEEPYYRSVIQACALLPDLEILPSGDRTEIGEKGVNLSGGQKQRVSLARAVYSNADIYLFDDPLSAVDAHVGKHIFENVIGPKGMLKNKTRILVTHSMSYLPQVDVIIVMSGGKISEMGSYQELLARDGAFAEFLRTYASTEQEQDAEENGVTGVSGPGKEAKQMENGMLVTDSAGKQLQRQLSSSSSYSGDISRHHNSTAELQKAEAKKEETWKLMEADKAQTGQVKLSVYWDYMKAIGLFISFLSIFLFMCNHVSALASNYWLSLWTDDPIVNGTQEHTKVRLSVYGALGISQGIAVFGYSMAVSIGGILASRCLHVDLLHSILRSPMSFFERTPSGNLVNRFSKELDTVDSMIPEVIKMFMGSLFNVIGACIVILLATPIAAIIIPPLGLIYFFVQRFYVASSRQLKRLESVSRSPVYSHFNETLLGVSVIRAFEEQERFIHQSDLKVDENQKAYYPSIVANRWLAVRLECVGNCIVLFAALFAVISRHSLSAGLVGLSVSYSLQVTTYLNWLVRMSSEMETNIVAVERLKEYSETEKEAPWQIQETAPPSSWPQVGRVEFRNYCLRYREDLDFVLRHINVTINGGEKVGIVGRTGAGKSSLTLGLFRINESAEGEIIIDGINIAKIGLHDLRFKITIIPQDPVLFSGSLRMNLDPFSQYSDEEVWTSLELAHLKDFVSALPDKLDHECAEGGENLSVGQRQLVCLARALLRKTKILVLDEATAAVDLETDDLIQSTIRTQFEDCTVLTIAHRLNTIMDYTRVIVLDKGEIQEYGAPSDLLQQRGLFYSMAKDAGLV
smiles,measurement,setting,value
COc1ccc2cc1Oc1ccc(cc1)C[C@H]1c3cc(c(OC)cc3CCN1C)Oc1c(OC)c(OC)c(OC)c3c1[C@H](C2)N(C)CC3 [HERNANDEZINE],Ratio,[1],547
same,Activity,KB 3-1,4.4%
same,Ratio,[2],13
same,Ratio,[3],11
same,Ratio,[4],23
same,Activity,KB-V1,4.7%
